# Sampled rows, rich in hits. Any-hit rate of the full collection: about 2.3%.
# Autophagy HCS – modulators of autophagy | AID 463193 | MEF GFP-LC3 puncta imaging; test concentration mostly 10 µM | calls only at 10 µM (by protocol) | 0.98% of 190,000 active;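 active = percentage of spot-positive cells more than 3 SD above its plate mean, without a fluorescence outlier flag or 80% toxicity; inconclusive = no clear call, values can overlap the other calls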;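 note: spot-positive cell cutoff set from DMSO-treated cells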
# MT stabilizer – stabilizes microtubules in HeLa cells; HeLa tubulin immunostaining HCS, 24 h; share of cells brighter than vehicle mean+2SD; % tubulin-high responders, % at 10 µM; 0.83% of 200,000 active; AID 2205;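 active = plate Z-score above 3 for both tubulin-high and condensed-nucleus cell shares, with cell loss under 80%, at 10 µM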;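 note: anti alpha tubulin signal scored within the nucleus-defined area of each cell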
# Dynein transport – dynein cargo transport inhibition | 3617.4 mouse cells, GR-EGFP nuclear translocation imaging; test concentration mostly 20 µM; stimulated with dexamethasone, 1 µM; hits give low values | z-score, hits read low | 0.47% of 220,000 active;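 active = plate z-score of nuclear minus cytoplasmic receptor signal below a set negative limit, without overly bright fluorescence or cell loss, cut at about -3.5 in these data, passing the limit was not always enough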;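 note: z-score of nuclear minus cytoplasmic ring GR-EGFP intensity difference per well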
#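 Also added – dexamethasone, 1.0 µM final · Buffer or medium – tet-free, stripped-serum medium · Schedule – induction 48 h, compound 1 h, agonist 30 min · Detection – formaldehyde fixation, Hoechst nuclear stain, 10x automated fluorescence imaging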
# Ins promoter up – MIN6 insulin promoter up-regulation. z-score at 5 µM. MIN6 insulin promoter-GFP reporter, high-content imaging; hits give high values. 0.3% of 190,000 active. AID 1625;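 active = z-score above 3 at 5 µM with at least 500 cells counted in the well; inconclusive = wells under 500 cells, flagged as cytotoxic or low count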
# b-catenin transl – modulators of beta-catenin nuclear translocation; HeLa beta-catenin nuclear translocation, immunofluorescence imaging; nuclear translocation activity, % at 5 µM; 0.3% of 190,000 active; AID 1665;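 active = nuclear translocation activity above 50% at 5 µM, with a well cell count of 50 or more; inconclusive = wells under 50 cells across six images, flagged as toxic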;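 note: per-cell ratio of nuclear to cytoplasmic median beta-catenin stain intensity; plate controls were DMSO negative control for no effect and GSK-3 inhibitor IX positive control for full effect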
#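 Assay system: human HeLa cells, native beta-catenin; doses: 5 µM primary, 0.02–20 µM confirmation; incubation: compound treatment 24 h, 37°C, 5% CO2; technique: fluorescence imaging of beta-catenin antibody stain plus DAPI; measure: % activation, nuclear-to-cytoplasmic median beta-catenin signal ratio per cell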
# * hit, by the source's call; i = inactive; ? = inconclusive; . = no result given; + = active, no number.
SMILES,Autophagy HCS,MT stabilizer,Dynein transport,Ins promoter up,b-catenin transl
CC1CC(C)CN(Cc2nc(N)nc(Nc3ccc4ccccc4c3)n2)C1 (centres undefined),i,46*,2.6,-2,40
CC(C)(C)CC(C)(C)NCC(=O)Nc1c2c(nc3ccccc13)CCC2,i,2,-0.5,-0.09,0
NC(=O)c1c(/N=C/c2cccnc2)sc2c1CCCC2,.,.,0.027,.,1
Cn1nc(-c2ccccc2F)c2cc(C(=O)Nc3ccc4c(c3)OCCO4)sc21,i,3,-0.48,-0.65,.
Cc1cccc(NC(=O)/C=C/c2ccc([N+](=O)[O-])s2)c1,i,25,1.2,.,14
COc1cc(/C=C2\COC/C(=C\c3cc(OC)c(OC)c(OC)c3)C2=O)cc(OC)c1OC,.,.,-6.6*,-2.3,-1
Cc1nc(-c2ccccc2)sc1C(=O)NN,i,7,-0.21,-0.13,0
Nc1ccc(N2CCN(c3ccc(Cl)c(Cl)c3)CC2)cc1,+,5,1.6,-0.01,2
CCOc1ccccc1C(=O)Nc1ccsc1C(=O)OC,i,28*,-0.084,-0.51,57*
O=C(Nc1cccnc1)C1=NN(C2CCS(=O)(=O)C2)C(=O)CC1 (centres undefined),i,2,0.23,-0.51,-5
COc1ccc(-c2nnnn2-c2ccccc2OC)cc1,i,20*,-0.38,0.28,2
O=C(NC1CCN(C(=O)N2c3ccccc3Sc3ccccc32)CC1)c1ccco1,+,13*,1.1,-0.47,-5
N#Cc1c(C(F)(F)F)cc(-c2ccc(F)cc2)nc1SCC(=O)O,i,.,2.9,-0.33,0
Cc1cc(NC(=O)c2ccc(Cl)cc2)c(C)cc1O,i,3,0.067,-0.92,0
CCC(=C(c1ccc(OC)cc1)c1ccc(OC)cc1)c1cn(CC(O)CN2CCN(C)CC2)c2ccccc12 (centres undefined),+,1,0.78,-2.9,22
COc1cccc(-c2cc(C(=O)Nc3cccnc3)no2)c1,i,9,-0.042,-0.18,111*
Cc1cc(C)n(Cc2ccc(F)cc2)c(=O)c1C#N,i,4,0.31,0.84,1
COc1ccc(NC(=O)CN(c2cc(C)cc(C)c2)S(=O)(=O)c2c(C)noc2C)cc1,+,4,1.4,0.6,-6
Cc1ccc(C2=NN(C(=O)c3cccs3)C(c3ccccc3O)C2)cc1 (centres undefined),+,4,-0.88,-0.17,1
CC(C)c1nnc(SCC(=O)N2CCN(C(=O)c3ccco3)CC2)n1N,i,1,-0.071,0.96,-3
COc1cc(C(=S)N2CCN(c3cccc(Cl)c3)CC2)ccc1O,i,24*,-0.75,.,50*
Cc1nc(CS(=O)(=O)c2ccc(Cl)cc2)sc1C(=O)O,.,.,0.56,.,-2
Cc1nn(-c2ccccc2)c2c1C1(C(=O)Nc3ccccc31)N1C(=N2)Sc2ccccc21 (centres undefined),+,3,-1.4,0.27,-7
CCCCCCCCCCCCCCCC[n+]1cccc(C(=O)N(CC)CC)c1,i,27,-5.1*,-1.6,5
CCOC(=O)c1ccc(N2C(=O)CC(N3CCC(C(N)=O)(N4CCCCC4)CC3)C2=O)cc1 (centres undefined),+,3,-1.5,.,-1
SMILES,Autophagy HCS,MT stabilizer,Dynein transport,Ins promoter up,b-catenin transl
CS(=O)(=O)N(CC(=O)NCc1ccco1)c1ccc(OCc2ccccc2)cc1,i,2,0.88,-0.08,1
CC(Sc1ccccc1)C(=O)NN=C1CCCCCC1 (centres undefined),i,3,0.3,8.1*,0
O=C(Nc1ccc2c(c1)OCO2)c1n[nH]c(=O)c2ccccc12,.,.,0.022,-0.83,1
COc1cccc(C(=O)/C=C/Nc2cc(C)ccc2O)c1,+,2,-0.25,0.75,.
Cc1cccc(N2CCN(C(=O)c3ccc(CS(=O)(=O)c4ccccc4C)o3)CC2C)c1 (centres undefined),i,19*,-0.43,-0.47,109*
CC(C)C(=O)c1cn(CC(=O)NCC2CCCO2)c2ccccc12 (centres undefined),i,4,-0.15,0.57,-4
COc1cc(NC(=S)NC(=O)c2ccccc2F)ccc1NC(=O)c1ccco1,i,15*,1.2,-0.76,0
COc1cccc(C(=O)N/N=C(/c2ccccc2)c2ccccn2)c1,+,2,1,-1.8,-1
NN1C(=O)/C(=C\c2ccco2)SC1=S,.,.,-1,0.38,1
CCn1cnc2scc(-c3ccccc3)c2c1=O,i,3,0.25,1.6,.
CCOC(=O)C1CCCN(CCC(=O)Nc2cccc(F)c2)C1 (centres undefined),i,3,-0.091,0.36,-2
N#C/C(=C\N1CCN(Cc2ccc3c(c2)OCO3)CC1)c1nc2ccccc2s1,+,6,-1.3,.,-5
Cc1noc(C)c1CSc1nc2ccccc2n1C,+,4,-0.59,-0.09,-7
O=C(CN1CCN(Cc2ccccc2)CC1)N/N=C/c1cccnc1,.,.,-0.51,0.01,-3
Cc1ncc([N+](=O)[O-])n1CC(=O)Nc1ccc2c(c1)OCO2,i,6,-0.38,1.4,-2
Cc1ccc(C=Nc2ccccc2C(N)=O)s1,i,22*,-0.42,.,27
N=c1n(CCN2CCOCC2)c2ccccc2n1CC(O)COc1ccccc1 (centres undefined),i,5,0.51,-2.3,-4
O=C(O)c1ccc(Nc2nc(-c3cccnc3)nc3ccccc23)cc1,i,4,-0.66,0.13,-5
COc1ccc(OCc2n(CC(=O)OC3CC(C)CCC3C(C)C)c3ccccc3[n+]2C)cc1 (centres undefined),.,.,2.3,?,18
COc1ccc2c(c1)c1nc3ccccc3nc1n2Cc1ccc(OC(C)C)c(OC)c1,+,6,-1.7,0.95,1
COc1ccccc1/C(O)=C(\C#N)c1nc2ccccc2[nH]1,i,4,0.59,0.96,-1
CCOC(=O)/C(=C\c1ccc([N+](=O)[O-])o1)NC(=O)c1ccccc1,+,1,3,-0.92,.
C=C(C)COc1ccc(-c2nc(N)ncc2Oc2ccc(OC)cc2)c(O)c1,i,3,-0.86,-0.64,-2
CC(=O)Nc1ccc(N2CCc3c(C)c(C#N)c4nc5ccccc5n4c32)cc1,+,4,-0.018,3.8*,0
O=[N+]([O-])c1ccc(N/N=C/c2cccc(O)c2O)c(S(=O)(=O)N2CCOCC2)c1,+,5,-0.21,-1.5,2
NS(=O)(=O)c1ccc(CCNCC(=O)N2CCC(Cc3ccccc3)CC2)cc1,.,.,0.39,0.79,-2
Cc1cc(C(=O)N/N=C/c2ccco2)c2ccccc2n1,i,7,0.93,-0.4,-5

# Screens deposited in PubChem by several laboratories.
